The results in this text go back to article PMC3986664 (Molecular Metabolism, 2014).

The nature of data set [1]: Measure of maximum solubility. The conditions noted are these: pH 7.4, 10 mM Tris, 4 °C, 48 h, saturated solution, UV 280 nm, single point. Type of data set: physicochemical. In outline: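 Saturated peptide solutions made in 10 mM Tris base, pH adjusted to 7.4, held 48 h at 4 °C and at ambient temperature, then pH re-measured. Serially diluted until no visible precipitate and UV absorbance became linear.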

Data set [2] can be described thus: Long-term stability study, alkaline RP-HPLC. The class given is physicochemical.

Where a SMILES comes first, the peptide text is derived from it. [ ]: non-standard residue; d: D form. Aib = CC(C)(N)C(=O)O

`CSCC[C@H](NC(=O)[C@H](CC(C)C)NC(=O)[C@H](Cc1c[nH]c2ccccc12)NC(=O)[C@H](CCC(N)=O)NC(=O)[C@@H](NC(=O)[C@H](Cc1ccccc1)NC(=O)[C@H](CC(=O)O)NC(=O)[C@H](CCC(N)=O)NC(=O)[C@H](C)NC(=O)[C@H](CCCNC(=N)N)NC(=O)[C@H](CCCNC(=N)N)NC(=O)[C@H](CO)NC(=O)[C@H](CC(=O)O)NC(=O)[C@H](CC(C)C)NC(=O)[C@H](Cc1ccc(O)cc1)NC(=O)[C@H](CCCCN)NC(=O)[C@H](CO)NC(=O)[C@H](Cc1ccc(O)cc1)NC(=O)[C@H](CC(=O)O)NC(=O)[C@H](CO)NC(=O)[C@@H](NC(=O)[C@H](Cc1ccccc1)NC(=O)[C@@H](NC(=O)CNC(=O)[C@H](CCC(N)=O)NC(=O)[C@H](CO)NC(=O)[C@@H](N)Cc1c[nH]cn1)[C@@H](C)O)[C@@H](C)O)C(C)C)C(=O)N[C@@H](CC(=O)O)C(=O)N[C@@H](CCC(=O)O)C(=O)O` [Asp28,Glu29]: the “Apparent solubility relative to Asp28” value in data set [1] is “doubling in apparent peptide solubility”.

With `CSCC[C@H](NC(=O)[C@H](CC(C)C)NC(=O)[C@H](Cc1c[nH]c2ccccc12)NC(=O)[C@H](CCC(N)=O)NC(=O)[C@@H](NC(=O)[C@H](Cc1ccccc1)NC(=O)[C@H](CC(=O)O)NC(=O)[C@H](CCC(N)=O)NC(=O)[C@H](C)NC(=O)[C@H](CCCNC(=N)N)NC(=O)[C@H](CCCNC(=N)N)NC(=O)C(C)(C)NC(=O)[C@H](CC(=O)O)NC(=O)[C@H](CC(C)C)NC(=O)[C@H](Cc1ccc(O)cc1)NC(=O)[C@H](CCCCN)NC(=O)[C@H](CO)NC(=O)[C@H](Cc1ccc(O)cc1)NC(=O)[C@H](CC(=O)O)NC(=O)[C@H](CO)NC(=O)[C@@H](NC(=O)[C@H](Cc1ccccc1)NC(=O)[C@@H](NC(=O)CNC(=O)[C@H](CCC(N)=O)NC(=O)[C@H](CO)NC(=O)[C@@H](N)Cc1c[nH]cn1)[C@@H](C)O)[C@@H](C)O)C(C)C)C(=O)N[C@@H](CC(=O)O)C(=O)N[C@@H](CCC(=O)O)C(=O)O` [IUB75] (H-HSQGTFTSDYSKYLD[Aib]RRAQDFVQWLMDE-OH), the “Difference in stability at six months between Asp28 and IUB75 (Δ1)” value in data set [2] (Figure 8, trend-line of degradation slopes) is reported as 40%. Besides, the “Stability relative to Asp28” value in data set [2] (same pH and ambient temperature, six month study) is given as “approximately twice as stable”. In data set [2] (six months, ambient temperature, 1 mg/ml, 20 mM Tris, 0.1% SDS, pH 8.6), the Total degradation result is reported as “more than 20%”.
